Source: PubChem BioAssay (several laboratories)
Sampled rows, rich in hits. Any-hit rate of the full collection: about 5.4%.
Mdm2 MdmX PPI: disrupts the human Mdm2-MdmX interaction. inhibition, % at 8 µM. SaOS-2 split-luciferase Mdm2/MdmX complementation, luminescence. O15151+Q00987. actives 3% (n = 330,000);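 active = inhibition of at least 50% at 8 µM in the primary screen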
T cruzi repl: blocks replication of Trypanosoma cruzi; T. cruzi beta-gal in NIH3T3, luminescence, 90 h; inhibition, % (no concentration beside the values); actives 1.4% (n = 300,000);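 active = mean inhibition across valid replicates above about 55%, limit read from the data; inconclusive = mean below that limit but half or more replicates reach it; inactive = mean below it, under half of replicates reach it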;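 note: signal also drops with host cell toxicity which is not excluded here; higher percent means less beta-gal luminescence so fewer parasites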
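Assay system: NIH/3T3 fibroblasts plus reporter T. cruzi. Amount: NIH/3T3 cells, 5,000 per well. Buffer or medium: DMEM, 2% fetal bovine serum. Doses: compound pinned at 50 nL/well, DMSO. Schedule: ≥90 h infection period, 3 h prior cell attachment. Signal: luminescent β-galactosidase signal after 60 min lysis. Read-out: parasite load inhibition, %.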
CSC inhib: blocks cancer stem cells; actives 1.1% (n = 300,000); inhibition, % at 7.5 µM; cancer stem cell-like cells viability, luminescence; AID 2717; in the data active = inhibition above about 75%; inconclusive = no clear call, values can overlap the other calls; tested in HMLE shEcad cells
aSyn 5UTR inh: MLPCN primary screen, SNCA 5' untranslated region. actives 0.82% (n = 300,000). alpha-synuclein 5'UTR reporter, inhibitor activity. AID 1813. inhibition, % (tested at 7.5 µM); in the data active = inhibition above about 60%; inconclusive = no clear call, values can overlap the other calls;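 note: H4 neuroglioblastoma cells stably carrying SNCA 5'UTR luciferase fusion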
SKKanGAS inh: blocks kanamycin growth of S. pyogenes SKKanGAS strain; actives 1.3% (n = 300,000); inhibition, % at 7.5 µM; AID 1662; BacTiter-Glo, 6 h;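 active = mean replicate score, as percent of positive control median, at least 50; inconclusive = mean below 50 but one replicate at or above 50; inactive = mean and every replicate below 50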;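 note: strain carries kanamycin resistance gene driven by streptokinase promoter and grows in 40 µg/ml kanamycin; loss of luminescence reflects streptokinase promoter inhibition or plain growth inhibition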
Numbers stand for hits; n = inactive; u = inconclusive; x = no result shown.

SMILES	Mdm2 MdmX PPI	T cruzi repl	CSC inhib	aSyn 5UTR inh	SKKanGAS inh
COc1ccc(C)cc1NC(=O)C1CCCCN1S(=O)(=O)c1ccccc1 (configuration not stated)	n	x	n	x	x
CC(C)[C@H](NC(=O)c1ccccc1)C(=O)NCCc1ccccc1	n	n	n	n	n
Cc1ccoc1C(=O)Nc1ccc(CC(=O)O)cc1	n	n	n	84	n
Cc1cccc(NC(=S)N/N=C/c2cccc(O)c2)c1C	n	n	80	n	n
Cc1ccc2c(c1)C1CN(C)CCC1N2S(=O)(=O)c1cccc(C(F)(F)F)c1 (configuration not stated)	n	x	n	x	x
O=C(Nc1nc2c(F)cc(F)cc2s1)c1ccccn1	n	61.2	n	73.1	72.3
Cc1ccc(NC(=S)N(CCN(C)C)Cc2cccs2)cc1	n	n	n	n	n
COc1ccc(C(=O)c2ccc(N3CCN(C(=O)c4ccc(F)cc4)CC3)c(F)c2)cc1Br	n	61	n	n	n
c1ccc(CC2CCN(C3=Nc4cccc5cccc3c45)CC2)cc1	n	66	u	n	n
CCn1c(NCc2cc(Br)ccc2NS(=O)(=O)c2ccc(C)cc2)nc2ccccc21	n	64	n	n	n
CN(CCOc1ccc(Br)cc1)CC(O)c1ccccc1 (configuration not stated)	n	70.1	n	n	n
CCOCCCNC(=S)NCCNc1nc2c(C)cccc2cc1C#N	n	55	x	n	n
Cc1ccc(N/N=C2\CS(=O)(=O)N(C)c3ccsc32)cc1	n	64	n	n	101
Cc1ccccc1OCC(=O)Nc1sc2c(c1C#N)CC(C)(C)NC2(C)C	n	n	n	n	n
Cc1ccc(/C=C2\SC(=S)N(CCC(=O)NNC(=O)c3ccc(O)cc3)C2=O)cc1	n	n	n	n	n
O=C(NCC1CCCO1)c1cccc2ccccc12 (configuration not stated)	n	n	n	n	n
c1ccc(CSc2nnnn2-c2ccc3c(c2)OCCO3)nc1	n	n	n	n	n
Clc1ccc(CCNc2ncnc3c2nnn3Cc2ccccc2)cc1	n	n	n	n	n
COc1cccc(CNC(=O)c2nnn(CC(=O)Nc3ccc(Br)cc3)c2N)c1	n	n	n	86.0	n
C=CCn1c(O)c(N=NC(=S)Nc2ccc(OC)c(Cl)c2)c2ccccc21	n	57.1	n	u	n
Cc1csc(NC(=O)CSc2nsc(SCC(=O)Nc3nc(C)cs3)c2C#N)n1	n	n	n	n	n
COc1ccc(CN=C2NC(=O)CC(C(=O)Nc3ccccc3C)S2)cc1 (configuration not stated)	n	n	n	n	n
Cc1cc(N/N=C/c2ccc(Cl)cc2)nc(NCc2ccccc2)n1	n	80	n	n	n
CCN1Cc2c(/C=C/c3ccccc3)nc3ccc(OC)cc3c2N(c2cccc(Cl)c2)C1	n	n	107	n	n
CC1CCN(c2ccccc2NC(=S)NC(=O)c2cccs2)CC1	n	n	n	n	87
SMILES	Mdm2 MdmX PPI	T cruzi repl	CSC inhib	aSyn 5UTR inh	SKKanGAS inh
Cc1c(NC(=O)c2cc(Br)ccc2Cl)cccc1-n1cnnn1	n	x	n	x	x
CCOC(=O)c1ccc(-c2ccc3oc(-c4ccsc4)cc(=O)c3c2)cc1F	n	x	n	x	x
CC(C)CCOC(=O)C[N+](C)(C)CCOC1CC2CCC1(C)C2(C)C (configuration not stated)	n	61	n	n	n
S=c1nc[nH]c2c1ncn2C1CCCO1 (configuration not stated)	n	n	122	n	n
CC(C)(C)C(=O)Nc1ccccc1N1CCN(C(=O)c2ccc(Cl)cc2)CC1	n	n	n	n	n
CC(=O)N1c2ccc(S(=O)(=O)N3CCC(C(=O)Nc4cc(C)ccn4)CC3)cc2CC1C (configuration not stated)	n	n	n	n	52.0
CCN(CC(=O)NC(C)(C)C)C(=O)COc1c(Cl)cc(Cl)c2ccc(C)nc12	n	n	n	n	87
Cc1cccc(C)c1NC(=O)CNC(=O)c1ccc(NS(=O)(=O)c2ccc3[nH]c(=O)[nH]c3c2)cc1	n	n	n	n	n
Cc1ccc(S(=O)(=O)Nc2ccc(N3CCN(C)CC3)nc2)cc1	n	58	n	n	n
Cc1cc([N+](=O)[O-])ccc1NC(=O)C[n+]1ccc(N(C)C)cc1	n	n	n	n	n
O=C(O)C1CCC(N2C(=O)c3c(Cl)c(Cl)c(Cl)c(Cl)c3C2=O)CC1 (configuration not stated)	x	n	n	n	n
NC(=S)N/N=C/c1ccc(-c2cc(Cl)ccc2Cl)o1	n	67	n	n	n
CCOc1cc(/C=N/O)cc(Br)c1OCC	n	n	n	n	n
COc1ccc2c(c1)c(=O)oc1c(C)c(OCc3ccc(C(=O)O)cc3)ccc12	x	n	n	n	52
CN1CCC(N(C)S(=O)(=O)c2ccc(NC(=O)COc3ccc(F)cc3)cc2)CC1	n	58	n	n	n
O=C(Nc1ccc2c(c1)OCO2)NC1CCN(Cc2ccccc2)CC1	n	56	n	n	n
N=C(N)c1ccc(/C=C/c2ccc(C(=N)N)cc2O)cc1	n	n	n	n	100.2
OC1(c2ccc(Cl)cc2)CCN(Cc2cn[nH]c2-c2ccccc2)CC1	n	n	x	70	n
O=c1[nH]c2ccc(Cl)cc2c(-c2ccccc2)c1N1CCN(c2ccccn2)CC1	n	n	n	n	83.8
COC(=O)C1=CN(c2ccc(F)cc2)C=C(C(=O)OC)C1c1ccc(O)cc1	n	n	n	n	n
COc1ccc(C(=O)Nc2ccccc2)cc1NC(=O)c1ccc([N+](=O)[O-])cc1	n	61	n	n	n
CCCC(=O)Nc1nc(C)c(-c2csc(Nc3cc(OC)ccc3OC)n2)s1	n	n	n	u	n
CCN(CC(=O)NC(C)(C)C)Cc1nc2c(Br)cc(Br)cc2c(=O)[nH]1	n	n	x	n	51
CC(C)n1ncc2c(C(=O)Nc3cccc(C#N)c3)cc(C3CC3)nc21	n	x	n	x	x
COc1cccc(Oc2nc(-c3ccncc3)nc3ccccc23)c1	n	55	n	n	n
SMILES	Mdm2 MdmX PPI	T cruzi repl	CSC inhib	aSyn 5UTR inh	SKKanGAS inh
CC(=O)Nc1ccc(S(=O)(=O)N2CCc3cc4c(cc3C2)OCCCO4)cc1	n	n	n	n	n
CC1=C(C#N)C(c2cccnc2)C2=C(CC(c3ccc(Cl)cc3)CC2=O)N1 (configuration not stated)	n	60	n	n	n
Cc1ccccc1NC(=S)N(Cc1cccnc1)Cc1ccccc1Cl	n	76	n	n	n
CCOC(=O)c1c(CN(C)C)n(-c2ccccc2)c2cc(Br)c(OC)cc12	n	n	x	n	n
Cc1ccc(S(=O)(=O)N2CCC(C(=O)NNC(=O)c3ccccc3O)CC2)cc1	n	n	n	n	n
N/C(=N\N=C/c1ccc(Br)cc1)N/N=C\c1ccc(Br)cc1	n	n	103	n	u
CCCNC(=O)c1ccc(N2CCC3(CC2)CC(c2ccccc2)=NO3)c(NC(=O)c2ccc(Br)cc2)c1	n	n	n	n	n
CCC1C(c2ccccc2)N(C)C(c2ccccc2)CC1(O)c1ccccc1 (configuration not stated)	n	59.5	n	n	n
Oc1c(Cl)cccc1C=Nc1cc(C(F)(F)F)ccc1N1CCCC1	n	n	n	n	n
S=C(Nc1cccc(Cl)c1Cl)N1CCC2(CC1)OCCO2	n	n	n	n	n
O=C1c2ccccc2C(=O)N1CCCc1c[nH]c2ccc(Cl)cc12	n	n	n	n	n
O=C(CNC(=S)N(Cc1ccccc1)Cc1ccccc1F)NCCc1ccc(Cl)cc1	n	85	u	n	n
COc1ccc(N2CCN(C(=O)c3cc(-c4cccs4)nc4ccccc34)CC2)cc1	n	n	n	n	n
COc1ccc(N(CCCN2C(=O)c3cccc4cccc(c34)C2=O)C(=O)c2cccnc2)cc1	n	67.9	n	n	n
